Experimental data published in ChEMBL document CHEMBL1123656, “Synthesis and antitumor activity of tropolone derivatives. 4” (1987).

Assays:
Format in all cases: functional, Mus musculus
P388 [1] = experiment: Compound was evaluated for activity against P388 leukemia, at an intraperitoneal dose of 100 mg/kg
Outline: (§1)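 Mice bearing P388 leukemia were given the compound intraperitoneally, with activity read out as T/C (%). The full protocol is cited to earlier work.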

P388 [2] = experiment: Compound was evaluated for activity against P388 leukemia, at an intraperitoneal dose of 200 mg/kg; outline: as §1
P388 [3] = experiment: Compound was evaluated for activity against P388 leukemia, at an intraperitoneal dose of 20 mg/kg; outline: as §1
P388 [4] = experiment: Compound was evaluated for activity against P388 leukemia, at an intraperitoneal dose of 400 mg/kg; outline: as §1
P388 [5] = experiment: Compound was evaluated for activity against P388 leukemia, at an intraperitoneal dose of 12.5 mg/kg; outline: as §1
P388 [6] = experiment: Compound was evaluated for activity against P388 leukemia, at an intraperitoneal dose of 6.3 mg/kg; outline: as §1
P388 [7] = experiment: Compound was evaluated for activity against P388 leukemia, at an intraperitoneal dose of 3.1 mg/kg; outline: as §1
P388 [8] = experiment: Compound was evaluated for activity against P388 leukemia, at an intraperitoneal dose of 50 mg/kg; outline: as §1
P388 [9] = experiment: Compound was evaluated for activity against P388 leukemia, at an intraperitoneal dose of 5 mg/kg; outline: as §1
P388 [10] = experiment: Compound was evaluated for activity against P388 leukemia, at an intraperitoneal dose of 25 mg/kg; outline: as §1
P388 [11] = experiment: Compound was evaluated for activity against P388 leukemia, at an intraperitoneal dose of 10 mg/kg; outline: as §1

COc1ccc(C(c2ccc(C(C)C)cc(=O)c2O)c2c(O)c(C(=O)O)cc3ccccc23)cc1 (configuration not stated)
T/C (P388 [1]): 141%
T/C (P388 [2]): 0%
T/C (P388 [3]): 106%

COc1ccc(C(C2=C(C)C(=O)c3ccccc3C2=O)c2ccc(C(C)C)cc(=O)c2O)cc1 (configuration not stated)
T/C (P388 [1]): 114%
T/C (P388 [2]): 131%
T/C (P388 [4]): 72%

COc1ccc(C(c2ccc(C(C)C)cc(=O)c2O)c2ccc3cccnc3c2O)cc1 (configuration not stated)
T/C (P388 [5]): 141%
T/C (P388 [6]): 151%
T/C (P388 [7]): 144%

COc1ccc(C(C2=C(O)C(=O)c3ccccc3C2=O)c2ccc(C(C)C)cc(=O)c2O)cc1 (configuration not stated)
T/C (P388 [3]): 129%
T/C (P388 [8]): 0%
T/C (P388 [9]): 108%

COc1ccc(C(c2cc(C(C)(C)C)cc(O)c2O)c2ccc(C(C)C)cc(=O)c2O)cc1 (configuration not stated)
T/C (P388 [8]): 168%
T/C (P388 [5]): 110%
T/C (P388 [10]): 127%

COc1ccc(C(c2cc(C(C)(C)C)ccc2O)c2ccc(C(C)C)cc(=O)c2O)cc1 (configuration not stated)
T/C (P388 [1]): 120%
T/C (P388 [8]): 116%
T/C (P388 [10]): 116%

CCOC(c1ccc(OC)cc1)c1ccc(C(C)C)cc(=O)c1O (configuration not stated)
T/C (P388 [1]): 148%

COc1ccc(C(c2ccc(C(C)C)cc(=O)c2O)c2c(O)cc3oc(-c4ccccc4)cc(=O)c3c2O)cc1 (configuration not stated)
T/C (P388 [1]): 136%
T/C (P388 [2]): 148%
T/C (P388 [10]): 127%

COc1ccc(C(c2ccc(C(C)C)cc(=O)c2O)C2Oc3c(Cl)c(OC)cc(OC)c3C2=O)cc1 (configuration not stated)
T/C (P388 [1]): 130%
T/C (P388 [8]): 109%
T/C (P388 [10]): 117%

COc1ccc(C(c2ccc(C(C)C)cc(=O)c2O)c2c(O)oc3ccccc3c2=O)cc1 (configuration not stated)
T/C (P388 [3]): 127%
T/C (P388 [9]): 128%
T/C (P388 [11]): 117%

COc1ccc(C(c2ccc(C(C)C)cc(=O)c2O)c2ccc3ccccc3c2O)cc1 (configuration not stated)
T/C (P388 [8]): 108%
T/C (P388 [5]): 105%
T/C (P388 [10]): 125%

COc1ccc(C(c2ccc(O)cc2O)c2ccc(C(C)C)cc(=O)c2O)cc1 (configuration not stated)
T/C (P388 [1]): 104%
T/C (P388 [2]): 136%
T/C (P388 [8]): 98%

COc1ccc(C(c2cc(O)ccc2O)c2ccc(C(C)C)cc(=O)c2O)cc1 (configuration not stated)
T/C (P388 [8]): 128%
T/C (P388 [5]): 128%
T/C (P388 [10]): 142%
